From ChEMBL document CHEMBL3612041, “Combating highly resistant emerging pathogen Mycobacterium abscessus and Mycobacterium tuberculosis with novel salicylanilide esters and carbamates” (Eur J Med Chem, 2015)
Converted amounts (≈) assume the structure as drawn.

What was measured:
[1] = Drug level in serum-free RPMI-1640 medium treated with [4-bromo-2-[[4-(trifluoromethyl)phenyl]carbamoyl]phenyl] 5-chloropyrazine-2-carboxylate at 0.75 mg/ml after 29 hrs by ESI-MS spectra analysis; assay type: physicochemical
[2] = Solubility of the compound in RPMI-1640/Sula media by spectrophotometric analysis; assay type: physicochemical
Summary of the method: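 Solubility measured under assay conditions in RPMI and Sula media with 1 v/v% DMSO. Undissolved compound removed on a PVDF filter. 120 µL filtrate mixed with 80 µL acetonitrile, and concentration measured spectrophotometrically.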

[3] = tested on: Mycobacteroides abscessus; test: Antimycobacterial activity against Mycobacterium abscessus ATCC 19977 after 7 days by serial dilution method; assay type: functional; details: for MIC: Mycobacteroides abscessus, ATCC 19977, 168 h
Summary of the method: (§1)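 Serial dilution in in-house Sula semisynthetic medium, pH 6.5. Compounds added as DMSO solutions at 10 doses, final 0.05–100 µg/mL. Incubation at 37 °C, 7 days for M. abscessus and 28 days for M. tuberculosis strains. MIC taken as the lowest concentration giving visible growth inhibition, confirmed by CFU on drug-free Löwenstein-Jensen medium after further equal incubation. Repeated at least twice.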

MONO-MAC-6 = test: Cytostatic activity against human MONO-MAC-6 cells assessed as cell viability after 16 hrs by MTT assay; assay type: cell-based; details: MONO-MAC-6, 16 h
Summary of the method: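 MonoMac6 cells kept in RPMI-1640 with 10% FCS, 2 mM L-glutamine and gentamycin at 37 °C, 5% CO2. Cells plated 10⁵ per well and treated after 24 h for 16 h in serum-free RPMI (1.0 v/v% DMSO), 5×10⁻² to 10² µM. MTT at 367 µg/mL final for 3.5 h, crystals dissolved in DMSO, OD540 minus OD620. Cytotoxicity % versus untreated control fitted sigmoidally for IC50. Two independent experiments, 4–8 parallels.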

[4] = Selectivity index, ratio of IC50 for human MONO-MAC-6 cells to MIC for Mycobacterium tuberculosis H37Rv ATCC 27294; assay type: toxicity; details: read-out: Selectivity Index
[5] = Selectivity index, ratio of IC50 for human MONO-MAC-6 cells to MIC for Mycobacterium abscessus ATCC 19977; assay type: toxicity; details: read-out: Selectivity Index
[6] = tested on: Mycobacterium tuberculosis; test: Antimycobacterial activity against Mycobacterium tuberculosis H37Rv ATCC 27294 after 28 days by serial dilution method; assay type: functional; details: for MIC: Mycobacterium tuberculosis, H37Rv ATCC 27294, 672 h; summary of the method: as §1
[7] = Drug level in serum-free RPMI-1640 medium treated with [4-bromo-2-[[4-(trifluoromethyl)phenyl]carbamoyl]phenyl] N-(3-chloropropyl)carbamate at 0.75 mg/ml after 6 hrs by RP-HPLC analysis; assay type: physicochemical
[8] = Retention time of the compound in serum-free RPMI-1640 medium containing 10% DMSO at 0.5 mg/ml after 30 mins by RP-HPLC analysis; assay type: physicochemical; details: 0.5 h
Summary of the method: (§2)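 Stability in serum-free RPMI-1640 with 10% DMSO at 0.5 mg/ml, monitored by RP-HPLC on a C18 column. Gradient of 0.1% TFA water/acetonitrile-water, 1 ml/min, ambient temperature. Peaks identified by ESI-MS.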

[9] = Retention time of the compound in DMSO at 0.75 mg/ml measured at 0 min by RP-HPLC analysis; assay type: physicochemical; details: 0 h
Summary of the method: (§3)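 Stability in DMSO at 0.75 mg/ml, monitored by RP-HPLC on a C18 4.6×150 mm column. Gradient 0–100% B (A: 0.1% TFA in water; B: 0.1% TFA in acetonitrile-water 80:20), 1 ml/min, ambient temperature. Sampled at 0 min and after 29 h, detection at 280 or 220 nm.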

[10] = Retention time of the compound in DMSO at 0.75 mg/ml measured after 29 hrs by RP-HPLC analysis; assay type: physicochemical; summary of the method: as §3
[11] = Half life of the compound in serum-free RPMI-1640 medium at 0.75 mg/ml by RP-HPLC analysis; assay type: ADME
[12] = Retention time of the compound in serum-free RPMI-1640 medium containing 10% DMSO at 0.5 mg/ml after 5 hrs by RP-HPLC analysis; assay type: physicochemical; summary of the method: as §2
[13] = tested on: Mycobacteroides abscessus; test: Potency index, ratio of ciprofloxacin MIC to compound MIC for Mycobacterium abscessus ATCC 19977; assay type: functional
[14] = tested on: Mycobacteroides abscessus; test: Potency index, ratio of gentamicin MIC to compound MIC for Mycobacterium abscessus ATCC 19977; assay type: functional

**Q.** Which Drug metabolism [1] does the source give for `O=C(Nc1ccc(C(F)(F)F)cc1)c1cc(Br)ccc1O` here?
**A.** metabolite_detected

**Q.** And the solubility [2]?
**A.** < 100 µM

**Q.** What about the Activity [3] of the same compound?
**A.** 0 CFU

**Q.** And the MIC [3]?
**A.** 13.9 µM (≈ 5.01 µg/mL)

**Q.** And the IC50 (MONO-MAC-6)?
**A.** 7.6 µM

**Q.** And the selectivity ratio [4]?
**A.** 5.4

**Q.** And the selectivity ratio [5]?
**A.** 0.5

**Q.** And the Activity [6]?
**A.** 2 CFU

**Q.** What about the MIC [6] of the same compound?
**A.** 1.4 µM (≈ 0.504 µg/mL)

**Q.** What about the Drug metabolism [7] of the same compound?
**A.** metabolite_detected

**Q.** For `O=C(Oc1ccc(Br)cc1C(=O)Nc1ccc(C(F)(F)F)cc1)c1cnc(Cl)cn1`, which solubility [2] is on record?
**A.** < 100 µM

**Q.** What about the Activity [3] of the same compound?
**A.** 0 CFU

**Q.** And the MIC [3]?
**A.** 5 µM (≈ 2.5 µg/mL)

**Q.** And the IC50 (MONO-MAC-6)?
**A.** 1.1 µM

**Q.** What about the selectivity ratio [4] of the same compound?
**A.** 1.1

**Q.** And the Retention_time [8]?
**A.** 24 min

**Q.** And the Retention_time [9]?
**A.** 24 min

**Q.** What about the Retention_time [10] of the same compound?
**A.** 24 min

**Q.** What about the selectivity ratio [5] of the same compound?
**A.** 0.2

**Q.** What about the half-life at 0.75 mg/ml [11] of the same compound?
**A.** 3.7 h

**Q.** What about the Activity [6] of the same compound?
**A.** 0 CFU

**Q.** And the MIC [6]?
**A.** 1 µM (≈ 0.501 µg/mL)

**Q.** What about the Retention_time [12] of the same compound?
**A.** 24 min

**Q.** For `O=C(NCCCCl)Oc1ccc(Br)cc1C(=O)Nc1ccc(C(F)(F)F)cc1`, which solubility [2] is on record?
**A.** < 50 µM

**Q.** And the Activity [3]?
**A.** 0 CFU

**Q.** What about the MIC [3] of the same compound?
**A.** 0.2 µM (≈ 0.0959 µg/mL)

**Q.** What about the Ratio [13] of the same compound?
**A.** 15

**Q.** And the IC50 (MONO-MAC-6)?
**A.** 5.7 µM

**Q.** What about the selectivity ratio [4] of the same compound?
**A.** 5.7

**Q.** And the Ratio [14]?
**A.** 53

**Q.** And the Retention_time [8]?
**A.** 22.6 min

**Q.** And the Retention_time [9]?
**A.** 22.6 min

**Q.** What about the Retention_time [10] of the same compound?
**A.** 22.6 min

**Q.** And the selectivity ratio [5]?
**A.** 28.5

**Q.** What about the half-life at 0.75 mg/ml [11] of the same compound?
**A.** 0.183 h

**Q.** What about the Activity [6] of the same compound?
**A.** 8 CFU

**Q.** And the MIC [6]?
**A.** 1 µM (≈ 0.48 µg/mL)
